# Calb FLC = C. albicans growth inhibition with fluconazole, primary screen, CaCi-2 strain, Alamar Blue fluorescence | C. albicans CaCi-2 (fluconazole-resistant clinical isolate) + fluconazole, 48 h | hit rate 0.57% among 300,000 | growth inhibition, % (test concentration not listed) | AID 1979, 2009;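 active = growth inhibition above about 58% in most replicates, limit read from the data, passing the limit was not always enough; inconclusive = exactly half the replicates above a set limit; inactive = most replicates below a set limit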;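 note: all wells also contain fluconazole at 8 µg/ml as a sub-toxic cotreatment; 0% = median of DMSO wells and 100% = median of geldanamycin control wells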
# SKKanGAS inh = S. pyogenes SKKanGAS growth inhibitors in kanamycin, primary screen, streptokinase expression inhibitor project, SKKanGAS strain, BacTiter-Glo luminescence; 6 h; inhibition, % at 7.5 µM; hit rate 1.3% among 300,000;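 active = mean replicate score, as percent of positive control median, at least 50; inconclusive = mean below 50 but one replicate at or above 50; inactive = mean and every replicate below 50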;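 note: strain carries kanamycin resistance gene driven by streptokinase promoter and grows in 40 µg/ml kanamycin; loss of luminescence reflects streptokinase promoter inhibition or plain growth inhibition; 0% = median of DMSO wells and 100% = positive control at its reference dose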
# CSC inhib = cancer stem cell viability inhibitors, primary screen, luminescence; AID 2717, 2010; inhibition, % at 7.5 µM; cancer stem cell-like cells viability; hit rate 1.1% among 300,000; in the data active = inhibition above about 75%; inconclusive = no clear call, values can overlap the other calls; tested in HMLE shEcad cells
# Mdm2-MdmX inh = inhibitors of human Mdm2-MdmX association, primary screen, cell-based, luminescence, split luciferase, SaOS-2, uHTS | Protein Mdm4 (Homo sapiens) + E3 ubiquitin-protein ligase Mdm2 (Homo sapiens), … | inhibition, % at 8 µM | SaOS-2 split-luciferase Mdm2/MdmX complementation | AID 485346, 2010 | hit rate 3% among 330,000;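 active = inhibition of at least 50% at 8 µM in the primary screen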
# Target sequence (O15151 whole entry, looked up): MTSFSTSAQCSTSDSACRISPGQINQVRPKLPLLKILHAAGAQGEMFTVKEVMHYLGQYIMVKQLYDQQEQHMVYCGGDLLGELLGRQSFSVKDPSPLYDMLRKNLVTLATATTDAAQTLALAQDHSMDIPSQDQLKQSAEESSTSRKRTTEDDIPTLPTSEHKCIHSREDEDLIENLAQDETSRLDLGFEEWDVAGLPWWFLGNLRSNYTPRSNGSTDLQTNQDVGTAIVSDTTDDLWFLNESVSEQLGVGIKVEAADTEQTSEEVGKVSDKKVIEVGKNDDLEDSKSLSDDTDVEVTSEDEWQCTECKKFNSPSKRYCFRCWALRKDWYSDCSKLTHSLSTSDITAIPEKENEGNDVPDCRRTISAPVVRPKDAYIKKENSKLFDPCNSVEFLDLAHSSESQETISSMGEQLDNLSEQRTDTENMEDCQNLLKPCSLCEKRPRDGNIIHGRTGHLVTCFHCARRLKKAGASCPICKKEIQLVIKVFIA
# Target sequence (Q00987 whole entry, looked up): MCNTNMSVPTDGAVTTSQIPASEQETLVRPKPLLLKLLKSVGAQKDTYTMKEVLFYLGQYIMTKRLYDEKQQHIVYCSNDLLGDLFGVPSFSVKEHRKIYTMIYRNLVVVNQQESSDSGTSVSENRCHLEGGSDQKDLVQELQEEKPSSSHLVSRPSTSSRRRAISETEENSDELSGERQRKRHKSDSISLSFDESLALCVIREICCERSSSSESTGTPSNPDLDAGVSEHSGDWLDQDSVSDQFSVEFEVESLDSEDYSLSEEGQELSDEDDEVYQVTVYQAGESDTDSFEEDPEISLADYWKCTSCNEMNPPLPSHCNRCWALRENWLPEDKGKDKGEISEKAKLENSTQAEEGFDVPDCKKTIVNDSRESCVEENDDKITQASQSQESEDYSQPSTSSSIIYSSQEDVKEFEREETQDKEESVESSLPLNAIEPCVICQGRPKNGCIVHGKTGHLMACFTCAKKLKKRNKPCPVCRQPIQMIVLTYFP
# Beta cell apopt = inhibitors of cytokine-induced beta cell apoptosis, primary screen, luminescence | hit rate 0.8% among 300,000 | AID 435005, 2010 | INS-1E cytokine-induced death, ATP luminescence, 48 h; percent of positive-control rescue, neutral wells zero | protection from apoptosis, % (test concentration not listed);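 active = Every replicate reaches about 75%, or at least half do and their mean reaches it too, limit read from the data; inconclusive = At least half of replicates reach the limit but their mean does not; inactive = Under half of replicates reach the limit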;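 note: 0% = cytokine-treated negative control wells and 100% = positive control rescue; higher means more ATP so stronger rescue from cytokine killing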
# T cruzi inh = inhibitors of intracellular T. cruzi growth, primary screen, luminescence, NIH3T3 host cells | T. cruzi beta-gal in NIH3T3, 90 h | inhibition, % (no concentration beside the values) | hit rate 1.4% among 300,000;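 active = mean inhibition across valid replicates above about 55%, limit read from the data; inconclusive = mean below that limit but half or more replicates reach it; inactive = mean below it, under half of replicates reach it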;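 note: signal also drops with host cell toxicity which is not excluded here; 0% = plate median of DMSO wells and 100% = zero luminescence signal; higher percent means less beta-gal luminescence so fewer parasites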
#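 Assay system: NIH/3T3 host cells with β-galactosidase reporter T. cruzi; input: 5,000 host fibroblasts per well; compound: single 50 nL compound addition per well in DMSO; timing: ≥90 h infection period, 3 h prior cell attachment; measured by: GalScreen β-gal luminescence, detergent lysis, 60 min; evaluation: percent inhibition of parasite-derived β-gal signal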
# Mdm2-MdmX conf = Mdm2-MdmX complex disruptors, retested hits, confirmation, luminescence, single concentration; shares compounds with Mdm2-MdmX inh; Mdm2-MdmX binding, luminescent assay; inhibition, % at 8 µM; hit rate 55% among 10,000; in the data active = inhibition above about 40%
# FLuc counter = full-length luciferase signal inhibition, confirmation, counter-screen for Mdm2/MdmX interaction inhibitor project, cell-based, single concentration, SaOS-2 | shares compounds with Mdm2-MdmX inh | SaOS-2 full-length luciferase counterscreen, luminescence | inhibition, % at 8 µM | hit rate 77% among 6,200;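 active = mean inhibition at 8 µM reaching about 37%, which flags the compound as non-specific, limit read from the data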;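 note: p53-null SaOS-2 cells with luciferase driven by a doxycycline-inducible promoter; compound on cells about two nights before reading with doxycycline added after day one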
# The depositor's hits bear a star; ? = inconclusive; . = no result shown. Only some compounds are listed: those with a hit (about 5.7% of all), similar ones and a draw of the others.
SMILES,Calb FLC,SKKanGAS inh,CSC inhib,Mdm2-MdmX inh,Beta cell apopt,T cruzi inh,Mdm2-MdmX conf,FLuc counter
O=[N+]([O-])c1ccc(/C=N/n2cnc3ccccc32)s1,?,14.1,99.7*,70.2*,112.0*,73.0*,59.5*,9.6
O=C(N/C(=C\c1ccccc1)C(=O)N1CCOCC1)c1ccccc1Cl,-1.7,-0.2,3.2,-7.2,-3.0,-27.6,.,.
CC1Cc2ccccc2N1S(=O)(=O)c1cccc(C(=O)N2CCN(c3ncccn3)CC2)c1 (stereo not given),18.7,-1.2,50.6,90.3*,0.9,6.2,89.3*,55.1*
COc1cc(OC)c(/C=C2\SC(=O)N(CC(=O)Nc3ccccc3F)C2=O)c(OC)c1,-5.1,-0.3,-1.9,57.4*,1.4,?,33.5,73.1*
COc1ccc(/C=C2\Sc3ccc(C(=O)N4CCN(Cc5ccccc5)CC4)cc3N(C)C2=O)cc1OC,-7.3,70.9*,3.8,61.4*,26.1,9.1,13.5,.
CCc1cc2c(nc1CC)CCN(CC/C(C)=N/OC[C@H]1O[C@H](c3ccccc3)C=C[C@@H]1Oc1ccc(OC)cc1)C2,1.8,2.8,.,53.5*,.,37.1,41.2*,65.1*
N/C(=N\c1nc2ccccc2o1)NC(=O)c1cccc(Br)c1,-6.6,2.2,1.2,59.5*,10.2,-7.4,12.8,.
CCc1nc(Nc2ccncc2)c2oc3ccccc3c2n1,84.5*,-0.4,7.8,63.2*,6.0,65.7*,78.6*,31.6
O=C(Nc1ccc(NC(=O)c2ccc(Cl)c(S(=O)(=O)N3CCOCC3)c2)cc1)c1ccccc1,-3.3,8.2,-9.9,57.6*,-5.6,-8.2,44.6*,48.4*
CCN1C(=O)Nc2cccc3cccc1c23,2.2,-7.4,4.3,84.4*,-9.9,3.1,61.8*,56.5*
Cc1c2ccccc2cc[n+]1CCCS(=O)(=O)[O-],3.6,-0.3,-22.8,16.0,-1.5,-6.7,.,.
CC(=NNC(=O)CSc1nc2ccccc2o1)c1ccco1,.,.,7.0,-95.9,6.1,.,.,.
COc1c(C)cc(C(=O)C2CCCN(Cc3ccc(Oc4ncccn4)cc3)C2)cc1C (stereo not given),3.4,-17.1,.,22.2,5.3,33.3,.,.
O=C(/C=C/c1ccccc1)NC(=S)Nc1ccc(N2CCOCC2)cc1,4.5,-4.6,4.8,31.9,-2.0,-24.3,.,.
COc1ccc(Nc2nc(N3CCCC3)nc3ccccc23)c(OC)c1,-0.5,3.9,28.0,54.3*,62.0,65.1*,2.4,.
CNC(=O)Cn1nc(-c2ccc(C)c(S(=O)(=O)N(C)C)c2)c2ccccc2c1=O,-3.1,8.5,-13.3,-12.7,5.4,0.3,.,.
COCC(C)NC(=O)c1ccc2c(c1)S(=O)(=O)c1ccccc1C2=O (stereo not given),-6.8,0.1,-0.4,8.5,-1.4,-7.0,.,.
Cc1ccc(N2C(=O)[C@@H]3C(c4cccnc4)=NO[C@@H]3C2=O)cc1,28.0,-10.7,-10.0,-13.3,-2.7,-13.5,.,.
COc1cc(C)c(CN2CCC(n3nccc3NC(=O)C3CC3)CC2)cc1C,-3.7,0.5,-17.1,22.1,0.2,8.2,.,.
C/C(=N\Nc1nc(C(=O)O)cs1)c1ccccc1,?,-10.4,-4.1,-17.9,2.7,-10.8,.,.
COc1ccc(CNc2ncc(-c3ccc(F)cc3)n2C)c2ccccc12,-14.3,22.4,8.2,56.7*,-1.6,6.7,25.3,.
Cc1nc(NC2=NCN(CCCN3CCOCC3)CN2)nc2c(C)cccc12,.,.,5.2,97.3*,3.5,.,96.4*,25.4
COC(=O)Nc1nc(-c2ccccc2)c(C(=O)c2ccccc2)s1,-1.1,13.2,-21.6,61.3*,24.6,30.8,54.1*,95.2*
CCc1cnccc1CCC(=O)Nc1ccccc1C,-6.7,1.8,6.9,7.0,-7.2,-1.7,.,.
CCOC(=O)C(C)Oc1cccc2c(=O)n(CC(=O)NCc3ccco3)ccc12 (stereo not given),3.8,-0.2,54.8,51.3*,25.6,-52.4,58.1*,62.8*
SMILES,Calb FLC,SKKanGAS inh,CSC inhib,Mdm2-MdmX inh,Beta cell apopt,T cruzi inh,Mdm2-MdmX conf,FLuc counter
Cc1ccc(O)c(C(=O)c2cnc3c(c2)c(=O)n(C)c(=O)n3C)c1,-5.3,-1.9,0.8,-1.7,-11.8,-1.2,.,.
O=C(CCl)N1CCCC1c1ccc2c(c1)OCCO2 (stereo not given),8.0,5.8,-1.8,75.1*,-1.9,-26.5,32.9,42.6*
O=C1Nc2ccccc2S/C1=C/NCc1ccccc1Cl,10.1,21.0,-2.0,20.4,-10.5,5.3,.,.
CCN(C1CCCCC1)S(=O)(=O)c1ccc(S(=O)(=O)NCCc2ccncc2)cc1,0.9,-9.9,-3.3,15.7,14.2,?,.,.
c1ccc(CCCCN2C(Nc3ccccc3)=NC[C@@H]2Cc2ccccc2)cc1,.,.,19.6,34.2,5.1,.,.,.
COC(=O)c1cc(-c2ccc(OC)c(OC)c2)c2c(=O)[nH]c(=O)n(C)c2n1,5.5,37.2,0.3,50.1*,-5.7,-1.6,21.7,.
CC(Nc1nc(-c2ccc(F)cc2)cs1)c1nc2cc(Cl)c(N3CCCCC3)cc2n1CCOCCO (stereo not given),2.5,29.4,35.8,29.5,3.2,27.2,.,.
COc1cccc(/C=C2/Sc3ccc(C(=O)NCCN4CCCCCC4)cc3NC2=O)c1,1.1,12.1,-16.3,97.9*,.,9.8,30.2,.
Cc1ccc(CN2CC(C(=O)NCCCSc3ccccc3)CC2=O)cc1 (stereo not given),-8.9,1.3,1.8,26.0,-6.3,-21.9,.,.
CC(=O)OCC(=O)[C@@]1(O)CC[C@H]2[C@@H]3CCC4=CC(=O)C=C[C@]4(C)[C@@]3(F)[C@@H](O)C[C@@]21C,.,.,4.4,-32.0,-10.1,.,.,.
COc1ccc(-c2oc3ccc(-c4ccc(OC)nc4)cc3c2C#CC2(O)CCCCC2)cc1,1.7,44.3,.,64.0*,13.9,40.8,30.8,.
COc1cc2c3nnc(-c4ccc(F)cc4)c-3cn(Cc3ccc(C)cc3)c2cc1OC,-3.1,1.6,-1.2,78.2*,8.3,-4.4,72.3*,68.2*
COc1ccccc1N1CCN(C(=O)c2cc3c(C)nc4ccccc4c3o2)CC1,-19.7,27.1,-12.2,53.9*,37.0,13.7,20.3,.
